Laboratory results from ChEMBL document CHEMBL1828603, “Synthesis, antimicrobial activity and possible mechanism of action of 9-bromo-substituted indolizinoquinoline-5,12-dione derivatives” (2011).
Values after ≈ are worked out from the molar mass of the structure shown.

Tests used:
Format in all cases: functional
Escherichia coli = test: Antimicrobial activity against Escherichia coli ATCC 25922 by broth microdilution method
In short: (§1)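 Two-fold broth microdilution in Mueller-Hinton broth. Compound in DMSO added to bacterial culture at 5 × 10^5 cells/ml, starting at 64 µg/ml, then serially doubled down. Incubated at 37 °C overnight and read as OD600. MIC taken as the minimum inhibitory concentration, obtained in at least two independent experiments.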

Pseudomonas aeruginosa = test: Antimicrobial activity against Pseudomonas aeruginosa ATCC 27853 by broth microdilution method; in short: as §1
[1] = test system: Salmonella enterica subsp. enterica serovar Paratyphi B; test: Antimicrobial activity against Salmonella paratyphi B CMCC 50094 by broth microdilution method
In short: (§2)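 Two-fold serial dilution in Mueller-Hinton broth, starting at 64 µg/ml. Compound was added as a DMSO solution to bacterial culture at 5 × 10^5 cells/ml, then double-diluted. Plates were incubated overnight at 37 °C and OD600 was read. MIC was taken from at least two independent experiments.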

Streptococcus = test: Antimicrobial activity against hemolytic Streptococcus Group B CMCC 32210 by broth microdilution method; in short: as §1
Staphylococcus aureus [2] = test: Antimicrobial activity against Staphylococcus aureus ATCC 25923 by broth microdilution method; in short: as §1
[3] = test system: Staphylococcus epidermidis; test: Antimicrobial activity against Staphylococcus epidermidis ATCC 12228 by broth microdilution method; in short: as §1
Enterococcus faecalis = test: Antimicrobial activity against Enterococcus faecalis ATCC 29212 by broth microdilution method; in short: as §1
Staphylococcus aureus [4] = test: Antimicrobial activity against methicillin-resistant Staphylococcus aureus ATCC 43300 by broth microdilution method; in short: as §2
Candida albicans = test: Antifungal activity against Candida albicans ATCC 10231 by broth microdilution method
Staphylococcus aureus [5] = test: Ratio of MIC for vancomycin to compound for methicillin-resistant Staphylococcus aureus ATCC 43300 by broth microdilution method

Row | SMILES | MIC (Escherichia coli) [µg/mL] | MIC (Pseudomonas aeruginosa) [µg/mL] | MIC [1] [µg/mL] | MIC (Streptococcus) [µg/mL] | MIC (Staphylococcus aureus [2]) [µg/mL] | MIC [3] [µg/mL] | MIC (Enterococcus faecalis) [µg/mL] | MIC (Staphylococcus aureus [4]) [µg/mL] | MIC (Candida albicans) [µg/mL] | Ratio (Staphylococcus aureus [5])
1 | CN1CCN(C(=O)c2c3c(n4cc(Br)ccc24)C(=O)c2ncccc2C3=O)CC1 | > 64 | > 64 | > 64 | 8 (≈ 17.6 µM) | 16 (≈ 35.3 µM) | 32 (≈ 70.6 µM) | > 64 | 32 (≈ 70.6 µM) | > 64 | –
2 | O=C1c2cccnc2C(=O)c2c1c(C(=O)NCCN1CCOCC1)c1ccc(Br)cn21 | 64 (≈ 132 µM) | 64 (≈ 132 µM) | > 64 | 0.5 (≈ 1.03 µM) | 1 (≈ 2.07 µM) | 4 (≈ 8.28 µM) | 4 (≈ 8.28 µM) | 8 (≈ 16.6 µM) | > 64 | –
3 | O=C1c2cccnc2C(=O)c2c1c(C(=O)NCCCN1CCCCC1)c1ccc(Br)cn21 | > 64 | > 64 | > 64 | 1 (≈ 2.02 µM) | 2 (≈ 4.04 µM) | 8 (≈ 16.1 µM) | 2 (≈ 4.04 µM) | 4 (≈ 8.07 µM) | > 64 | –
4 | O=C1c2cccnc2C(=O)c2c1c(C(=O)OCC(F)(F)F)c1ccc(Br)cn21 | > 64 | > 64 | > 64 | 0.031 (≈ 0.0684 µM) | 0.031 (≈ 0.0684 µM) | 0.016 (≈ 0.0353 µM) | 0.016 (≈ 0.0353 µM) | 0.031 (≈ 0.0684 µM) | > 64 | 32
5 | O=C1c2cccnc2C(=O)c2c1c(C(=O)NCCN1CCCCC1)c1ccc(Br)cn21 | 64 (≈ 133 µM) | 64 (≈ 133 µM) | 64 (≈ 133 µM) | 0.5 (≈ 1.04 µM) | 1 (≈ 2.08 µM) | 1 (≈ 2.08 µM) | 2 (≈ 4.15 µM) | 2 (≈ 4.15 µM) | > 64 | –
6 | O=C1c2cccnc2C(=O)c2c1c(C(=O)N1CCCC1)c1ccc(Br)cn21 | > 64 | > 64 | > 64 | 16 (≈ 37.7 µM) | 8 (≈ 18.9 µM) | 32 (≈ 75.4 µM) | > 64 | 64 (≈ 151 µM) | > 64 | –
7 | CN(C)CCNC(=O)c1c2c(n3cc(Br)ccc13)C(=O)c1ncccc1C2=O | > 64 | > 64 | > 64 | 0.5 (≈ 1.13 µM) | 4 (≈ 9.06 µM) | 2 (≈ 4.53 µM) | 1 (≈ 2.27 µM) | 4 (≈ 9.06 µM) | > 64 | –
8 | CN(C)CCOC(=O)c1c2c(n3cc(Br)ccc13)C(=O)c1ncccc1C2=O | 2 (≈ 4.52 µM) | > 64 | 1 (≈ 2.26 µM) | 0.031 (≈ 0.0701 µM) | 0.13 (≈ 0.294 µM) | 0.13 (≈ 0.294 µM) | 0.13 (≈ 0.294 µM) | 0.13 (≈ 0.294 µM) | > 64 | –
9 | O=C1c2cccnc2C(=O)c2c1c(C(=O)N1CCOCC1)c1ccc(Br)cn21 | > 64 | > 64 | > 64 | 16 (≈ 36.3 µM) | 16 (≈ 36.3 µM) | 32 (≈ 72.7 µM) | > 64 | 64 (≈ 145 µM) | > 64 | –
10 | O=C1c2cccnc2C(=O)c2c1c(C(=O)OCCF)c1ccc(Br)cn21 | > 64 | > 64 | > 64 | 0.031 (≈ 0.0743 µM) | 0.031 (≈ 0.0743 µM) | 0.016 (≈ 0.0384 µM) | 0.016 (≈ 0.0384 µM) | 0.063 (≈ 0.151 µM) | > 64 | 16
11 | COC(=O)c1c2c(n3cc(Br)ccc13)C(=O)c1ncccc1C2=O | 64 (≈ 166 µM) | > 64 | > 64 | 0.031 (≈ 0.0805 µM) | 0.031 (≈ 0.0805 µM) | 0.016 (≈ 0.0415 µM) | 0.031 (≈ 0.0805 µM) | 0.063 (≈ 0.164 µM) | > 64 | 16
12 | CC1(C)S[C@@H]2[C@H](NC(=O)Cc3ccccc3)C(=O)N2[C@H]1C(=O)O [PENICILLIN G] | 64 (≈ 191 µM) | > 64 | 2 (≈ 5.98 µM) | < 0.031 | < 0.031 | 16 (≈ 47.8 µM) | 2 (≈ 5.98 µM) | > 64 | – | –
